Experimental data as given in ChEMBL document CHEMBL4706706, “Structure-activity relationship and mechanistic studies for a series of cinnamyl hydroxamate histone deacetylase inhibitors” (Bioorg Med Chem, 2021).

How the values were obtained:
Homo sapiens = organism: Homo sapiens; test: Selectivity index, ratio of IC50 for inhibition of recombinant human full-length C-terminal FLAG/His-tagged HDAC1 (1 to 482 residues) expressed in baculovirus infected Sf9 insect cells to IC50 for inhibition of recombinant human full-length N-terminal GST-tagged HDAC6 (1 to 1215 residues) expressed in baculovirus infected Sf9 insect cells
MCF7 = test: Cytotoxicity against human MCF7 cells assessed as reduction in cell viability measured after 72 hrs by MTT assay; assay type: functional, cell-based; details: MCF7, 72 h
Jurkat = test: Cytotoxicity against human Jurkat cells assessed as reduction in cell viability measured after 72 hrs by MTT assay; assay type: functional, cell-based
[1] = target: Histone deacetylase (Homo sapiens) (UniProt Q13547+O15379+Q9UBN7+Q92769+Q9UQL6+Q8WUI4+Q9BY41+Q96DB2+P56524+Q9UKV0+Q969S8); test: Inhibition of HDAC in human HeLa cell nuclear extracts at 100 uM relative to control; assay type: subcellular; details: Nucleus
Procedure, shortened: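 Total HDAC activity measured with HeLa nuclear extract as enzyme source; single dose of 100 µM run in duplicate.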

[2] = target: T1, Protein deacetylase HDAC6 (Homo sapiens, UniProt Q9UBN7); test: Inhibition of recombinant human full-length N-terminal GST-tagged HDAC6 (1 to 1215 residues) expressed in baculovirus infected Sf9 insect cells using RHKK(Ac)AMC as substrate preincubated for 5 to 10 mins followed by substrate addition and measured after 2 hrs by fluorescence assay
T1 sequence (Q9UBN7 whole entry): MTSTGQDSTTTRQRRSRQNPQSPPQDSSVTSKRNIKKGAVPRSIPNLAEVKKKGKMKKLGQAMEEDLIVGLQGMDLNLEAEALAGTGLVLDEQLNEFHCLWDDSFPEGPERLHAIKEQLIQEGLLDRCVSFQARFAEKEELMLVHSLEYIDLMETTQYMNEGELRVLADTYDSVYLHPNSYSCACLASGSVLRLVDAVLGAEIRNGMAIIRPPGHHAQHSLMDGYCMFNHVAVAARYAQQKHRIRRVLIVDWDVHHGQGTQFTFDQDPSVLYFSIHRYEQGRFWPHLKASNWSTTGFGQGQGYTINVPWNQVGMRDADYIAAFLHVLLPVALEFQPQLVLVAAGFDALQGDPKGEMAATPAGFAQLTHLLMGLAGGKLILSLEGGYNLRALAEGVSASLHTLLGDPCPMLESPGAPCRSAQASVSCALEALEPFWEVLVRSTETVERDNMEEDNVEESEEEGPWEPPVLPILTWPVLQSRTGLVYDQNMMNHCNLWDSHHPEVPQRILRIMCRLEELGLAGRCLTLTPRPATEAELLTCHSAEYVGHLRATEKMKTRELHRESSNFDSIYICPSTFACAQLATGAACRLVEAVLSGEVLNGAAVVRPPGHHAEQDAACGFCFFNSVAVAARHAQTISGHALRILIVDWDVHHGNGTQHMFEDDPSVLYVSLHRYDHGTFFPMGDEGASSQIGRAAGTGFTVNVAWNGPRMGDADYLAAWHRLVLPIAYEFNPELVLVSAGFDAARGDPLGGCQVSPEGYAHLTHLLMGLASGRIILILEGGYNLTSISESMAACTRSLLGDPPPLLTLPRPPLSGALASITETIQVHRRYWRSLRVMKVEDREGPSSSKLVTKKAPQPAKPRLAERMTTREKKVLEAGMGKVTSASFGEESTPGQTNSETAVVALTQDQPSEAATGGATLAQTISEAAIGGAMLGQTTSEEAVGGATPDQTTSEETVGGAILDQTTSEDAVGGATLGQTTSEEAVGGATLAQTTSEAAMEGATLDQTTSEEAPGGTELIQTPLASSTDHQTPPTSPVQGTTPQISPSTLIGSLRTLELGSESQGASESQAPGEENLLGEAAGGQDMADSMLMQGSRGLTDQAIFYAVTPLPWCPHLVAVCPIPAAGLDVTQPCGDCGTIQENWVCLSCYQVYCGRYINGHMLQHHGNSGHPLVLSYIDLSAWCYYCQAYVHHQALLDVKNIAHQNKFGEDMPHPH

HCT-116 = test: Cytotoxicity against human HCT-116 cells assessed as reduction in cell viability measured after 72 hrs by MTT assay; assay type: functional, cell-based; details: HCT-116, 72 h
NAMALVA = test: Cytotoxicity against human NAMALVA cells assessed as reduction in cell viability measured after 72 hrs by MTT assay; assay type: functional, cell-based
Histone deacetylase 1 = Histone deacetylase 1 (Homo sapiens, UniProt Q13547); test: Inhibition of recombinant human full-length C-terminal FLAG/His-tagged HDAC1 (1 to 482 residues) expressed in baculovirus infected Sf9 insect cells using RHKK(Ac)AMC as substrate preincubated for 5 to 10 mins followed by substrate addition and measured after 2 hrs by fluorescence assay
Histone deacetylase 1, sequence (Q13547 whole entry, the tested form may be a part): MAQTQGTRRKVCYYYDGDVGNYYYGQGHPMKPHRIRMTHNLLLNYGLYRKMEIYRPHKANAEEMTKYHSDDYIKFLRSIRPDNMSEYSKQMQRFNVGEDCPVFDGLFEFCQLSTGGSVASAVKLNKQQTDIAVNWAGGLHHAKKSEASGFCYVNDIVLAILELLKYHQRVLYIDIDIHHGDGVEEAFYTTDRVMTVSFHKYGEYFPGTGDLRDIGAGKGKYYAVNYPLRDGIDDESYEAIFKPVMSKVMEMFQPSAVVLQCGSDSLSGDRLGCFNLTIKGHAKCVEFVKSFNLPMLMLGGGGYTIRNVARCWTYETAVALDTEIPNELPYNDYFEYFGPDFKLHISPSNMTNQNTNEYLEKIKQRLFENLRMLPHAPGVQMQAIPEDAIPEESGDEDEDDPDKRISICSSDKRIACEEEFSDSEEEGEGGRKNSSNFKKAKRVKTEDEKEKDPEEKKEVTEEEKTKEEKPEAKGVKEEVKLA

| inhibition [1] | IC50 [2] | IC50 (Histone deacetylase 1) | Structure (SMILES) | Ratio IC50 (Homo sapiens) | IC50 (MCF7) | IC50 (Jurkat) | IC50 (HCT-116) | IC50 (NAMALVA) |
| --- | --- | --- | --- | --- | --- | --- | --- | --- |
| 92% | 20.7 nM | 1320 nM | O=C(Nc1ccc(Cl)cc1)Nc1ccc(C(=O)NO)cc1 | 64 | > 50000 nM | 1060 nM | > 50000 nM | 870 nM |
| 98% | 105 nM | 941 nM | O=C(CCc1ccc(NC(=O)Nc2ccc(Cl)cc2)cc1)NO | 9 | > 50000 nM | 410 nM | 17900 nM | 370 nM |
